{"data": "Assay results gathered from unrelated publications", "ALK": "ALK tyrosine kinase receptor (ALK, Homo sapiens, UniProt Q9UM73)", "ALK L1196M": "ALK tyrosine kinase receptor (ALK, Homo sapiens, UniProt Q9UM73, L1196M)", "ALK C1156Y": "ALK tyrosine kinase receptor (ALK, Homo sapiens, UniProt Q9UM73, C1156Y)", "note": "Protocols differ between the studies behind these lines."}
{"Structure (SMILES)": "CN(CCCC(F)(F)F)c1nccc(-c2cnn3ncccc23)n1", "target": "ALK", "effect on": "binding", "tested at": "1 µM", "remaining binding [%]": 97}
{"Structure (SMILES)": "COc1cnc(Nc2cccc(S(N)(=O)=O)c2)nc1N1CCN(c2ccccc2)CC1", "target": "ALK L1196M", "effect on": "binding", "method": "competition with immobilised ligand", "tested at": "1 µM", "remaining binding [%]": 100}
{"Structure (SMILES)": "CC1=C(C#N)[C@@H](c2ccc3[nH]nc(C)c3c2)C(C#N)=C(c2ccc(Cl)cc2)N1", "target": "ALK C1156Y", "effect on": "cell-free assay", "method": "competition with immobilised ligand", "tested at": "1 µM", "remaining binding [%]": 100}
{"Structure (SMILES)": "C[C@@H](c1ccc(-n2cnc3c(N)ncnc32)cc1)N1CCc2nn(C)c(Cc3ccccc3)c2C1=O", "target": "ALK C1156Y", "effect on": "binding", "method": "competition with immobilised ligand", "tested at": "0.1 µM", "remaining binding [%]": 57}
{"Structure (SMILES)": "O=C(NCCCN1CCOCC1)c1ccc(Nc2nccc(-c3cc4ccccc4s3)n2)cc1", "target": "ALK L1196M", "effect on": "binding", "method": "competition with immobilised ligand", "tested at": "1 µM", "remaining binding [%]": 100}
{"Structure (SMILES)": "COc1cnc(Nc2cccc(S(N)(=O)=O)c2)nc1N1CCN(c2ccccc2)C(=O)C1", "target": "ALK", "effect on": "binding", "method": "competition with immobilised ligand", "tested at": "1 µM", "remaining binding [%]": 100}
{"Structure (SMILES)": "N[C@@H]1CCN(c2nccc(-c3cnn4ncccc34)n2)C1", "target": "ALK", "effect on": "binding", "tested at": "1 µM", "remaining binding [%]": 97}
{"Structure (SMILES)": "COCCOc1nc(-c2ccc(Cl)nc2)nc2c1CN(C(=O)c1ncn3ccccc13)CC2", "target": "ALK L1196M", "effect on": "cell-free assay", "method": "competition with immobilised ligand", "tested at": "0.1 µM", "remaining binding [%]": 100}
{"Structure (SMILES)": "O=C(NCCCN1CCOCC1)c1ccc(Nc2ncc(Cl)c(-c3ccc(Cl)s3)n2)cc1", "target": "ALK L1196M", "effect on": "binding", "method": "competition with immobilised ligand", "tested at": "1 µM", "remaining binding [%]": 90}
{"Structure (SMILES)": "Cc1noc([C@H]2C[C@@H](c3ccc(C(F)(F)F)cc3)CN(C(=O)N3CCS(=O)(=O)C3)C2)n1", "target": "ALK", "effect on": "cell-free assay", "method": "competition with immobilised ligand", "tested at": "1 µM", "remaining binding [%]": 100}
{"Structure (SMILES)": "C[C@@H]1CCN(c2nccc(-c3cnn4ncccc34)n2)C1", "target": "ALK L1196M", "effect on": "binding", "tested at": "1 µM", "remaining binding [%]": 100}
{"Structure (SMILES)": "O=C(NCC1CCOCC1)c1n[nH]cc1NC(=O)c1c(F)cccc1F", "target": "ALK", "effect on": "binding", "method": "competition with immobilised ligand", "tested at": "1 µM", "remaining binding [%]": 93}
{"Structure (SMILES)": "CCS(=O)(=O)c1cc2cc(C[C@](O)(CC(C)(C)c3ccc(F)cc3C(N)=O)C(F)(F)F)[nH]c2cn1", "target": "ALK C1156Y", "effect on": "cell-free assay", "method": "competition with immobilised ligand", "tested at": "1 µM", "remaining binding [%]": 96}
{"Structure (SMILES)": "F[C@@H]1CCN(c2nccc(-c3cnn4ncccc34)n2)C1", "target": "ALK", "effect on": "binding", "tested at": "1 µM", "remaining binding [%]": 100}
{"Structure (SMILES)": "Nc1c(C(=O)NCc2ccc(C(=O)NCCCC3CCCCC3)cc2)cnn1-c1ccccc1", "target": "ALK", "effect on": "cell-free assay", "method": "competition with immobilised ligand", "tested at": "0.1 µM", "remaining binding [%]": 100}
{"Structure (SMILES)": "Cc1cnc(Nc2ccc(C(=O)N3CCC(N4CCCC4)CC3)cc2)nc1-c1cc2ccccc2s1", "target": "ALK C1156Y", "effect on": "binding", "method": "competition with immobilised ligand", "tested at": "1 µM", "remaining binding [%]": 34}
{"Structure (SMILES)": "Cc1c(NC(=O)c2cc(C(N)=O)nc3cc(F)ccc23)c(C(F)(F)F)nn1Cc1ccc(C(C)(C)C)cc1", "target": "ALK", "effect on": "cell-free assay", "method": "competition with immobilised ligand", "tested at": "1 µM", "remaining binding [%]": 96}
{"Structure (SMILES)": "CN(c1nccc(-c2cnn3ncccc23)n1)C1CC1", "target": "ALK C1156Y", "effect on": "binding", "tested at": "1 µM", "remaining binding [%]": 100}
